# Screening results from PubChem.
# UBC13 inh: UBC13 polyubiquitin chain formation inhibitors, primary screen, biochemical, TR-FRET, uHTS. Ubiquitin-conjugating enzyme E2 N (Homo sapiens), P61088. inhibition, % at 20 µM. 330,000 compounds, 0.47% hits; in the data active = inhibition above about 45%, passing the limit was not always enough
# SENP7 inh: SENP7 protease inhibitors, primary screen, biochemical, luminescence, uHTS. recombinant SENP7, Z-RLRGG-aminoluciferin luminescence, 40 min. inhibition, % at 5 µM. 330,000 compounds, 1.5% hits. AID 434973, 2010;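 active = inhibition above about 50% at the single test dose, limit read from the data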;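 note: plate controls were DMSO with enzyme for no effect and no enzyme buffer wells for full effect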
# Target sequence (Q9BQF6 706-1050 limits assumed): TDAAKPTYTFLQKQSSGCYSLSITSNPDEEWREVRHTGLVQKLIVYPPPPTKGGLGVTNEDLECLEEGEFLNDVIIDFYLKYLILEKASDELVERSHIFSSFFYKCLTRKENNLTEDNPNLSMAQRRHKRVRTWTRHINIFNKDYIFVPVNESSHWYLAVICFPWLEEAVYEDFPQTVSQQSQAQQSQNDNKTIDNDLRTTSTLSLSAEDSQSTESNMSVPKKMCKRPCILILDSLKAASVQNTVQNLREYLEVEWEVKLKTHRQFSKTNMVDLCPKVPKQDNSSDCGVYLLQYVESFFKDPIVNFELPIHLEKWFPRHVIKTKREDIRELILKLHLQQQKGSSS
# SENP8 block-1: SENP8 protease inhibitors, primary screen, biochemical, luminescence; 330,000 compounds, 1.2% hits; inhibition, % at 10 µM; purified SENP8, Z-RLRGG-aminoluciferin cleavage; AID 2540, 2010; Sentrin-specific protease 8 (Homo sapiens), Q96LD8; in the data active = inhibition above about 50%
# Target sequence (Q96LD8 whole entry, looked up): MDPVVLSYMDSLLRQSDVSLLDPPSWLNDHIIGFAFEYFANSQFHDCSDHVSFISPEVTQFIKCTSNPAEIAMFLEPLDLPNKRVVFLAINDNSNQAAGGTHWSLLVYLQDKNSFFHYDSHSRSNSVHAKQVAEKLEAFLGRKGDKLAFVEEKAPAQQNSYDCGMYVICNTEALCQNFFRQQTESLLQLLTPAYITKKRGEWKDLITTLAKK
# Apaf1 inhib: inhibitors of human Apaf-1 apoptosome, primary screen, biochemical, DEVD-Rh110 fluorescence, uHTS; reconstituted apoptosome caspase-3 activity; Apoptotic protease-activating factor 1 (Homo sapiens), O14727; inhibition, % at 20 µM; 330,000 compounds, 0.71% hits; AID 489030, 2010; active = inhibition of at least 40% at 20 µM;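 note: plate controls were DMSO wells for no effect and DEVD-CHO caspase inhibitor wells for full effect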
#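 Assay system: Apoptosome proteins | Medium: pH 7.5 Hepes buffer with CHAPS, BSA, DTT | Also added: Cytochrome c and DEVD-Rh110 substrate | Times: 30 min plus 50 min, RT | Detection: Rhodamine 110 fluorescence at Ex 480/Em 540 nm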
# SENP6 inh: SENP6 protease inhibitors, primary screen, biochemical, luminescence, uHTS; Sentrin-specific protease 6 (Homo sapiens), Q9GZR1; Recombinant SENP6 catalytic domain, aminoluciferin luminescence; inhibition, % at 10 µM; 330,000 compounds, 1.8% hits;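 active = inhibition above about 50% at the single tested dose, limit read from the data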;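 note: plate controls were DMSO wells with enzyme for no effect and DMSO wells lacking enzyme for full effect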
# SENP8 block-2: human SENP8 protease inhibitors, primary screen, biochemical, fluorescence, Nedd8 protein substrate, uHTS | AID 602440, 2012 | inhibition, % at 20 µM | recombinant SENP8 | 360,000 compounds, 0.64% hits; in the data active = inhibition mostly above about 40%, no sharp cut-off; inactive = mostly below about 27%
# SENP8 conf-1: SENP8 protease inhibitors, retest, confirmation, biochemical, luminescence, single concentration; 6,200 compounds, 40% hits; Recombinant SENP8, Z-RLRGG-aminoluciferin luminescence, 60 min; inhibition, % at 12.5 µM; shares compounds with SENP7 inh;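 active = mean inhibition across replicates above about 50%, limit read from the data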
# SENP6 conf: SENP6 protease inhibitors, confirmation, biochemical, luminescence, single concentration. shares compounds with SENP7 inh. recombinant SENP6, Z-RLRGG-aminoluciferin luminescence. inhibition, % at 12.5 µM. 6,200 compounds, 58% hits
# SENP7 confirm: SENP7 protease inhibitors, retest, confirmation, biochemical, luminescence, single concentration. AID 488917, 2010. 6,200 compounds, 69% hits. inhibition, % at 12.5 µM. recombinant SENP7, Z-RLRGG-aminoluciferin luminescence, 40 min. shares compounds with SENP7 inh
# Casp3 select: caspase-3 protease inhibitors, confirmation, selectivity assay for SENP inhibitor project, biochemical, single concentration; shares compounds with SENP7 inh; 6,200 compounds, 60% hits; purified caspase-3, Z-DEVD-aminoluciferin luminescence, 60 min; inhibition, % at 12.5 µM;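 active = mean inhibition above about 50%, limit read from the data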;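 note: plate controls were enzyme with DMSO for no effect and wells without caspase-3 for full effect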
# SENP luc ctr: luminescence interference (SENP counter-screen). inhibition, % at 12.5 µM. shares compounds with SENP7 inh. Pre-incubated SENP8/Z-RLRGG-aminoluciferin, luciferase luminescence interference. 6,200 compounds, 39% hits;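 active = mean inhibition above about 50% when retested at one dose, limit read from the data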;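 note: plate controls were DMSO wells with completed reaction for no effect and substrate without enzyme for full effect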
# Casp3 counter: CASP3 inhibitor validation, counterassay for project on UBE2N polyubiquitination blockers, biochemical, one dose; shares compounds with UBC13 inh; Recombinant caspase-3, Caspase-Glo 3/7 luminescence, 60 min; inhibition, % at 20 µM; 1,400 compounds, 4% hits;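 active = mean inhibition across replicates above about 26%, limit read from the data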;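 note: plate controls were DMSO with caspase-3 for no effect and DMSO wells lacking enzyme for full effect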
# UBC13 conf: UBC13 polyubiquitination inhibitors, single-point retest, confirmation, biochemical, TR-FRET, single concentration | inhibition, % at 10 µM | 1,400 compounds, 68% hits | shares compounds with UBC13 inh | AID 488859, 2010; in the data active = inhibition above about 45%
# SENP8 conf-2: human SENP8 protease inhibitors, confirmation, biochemical, Nedd8 protein substrate, single concentration | inhibition, % at 25 µM | 1,400 compounds, 15% hits | shares compounds with SENP8 block-2 | AID 624319, 2012 | purified SENP8, Nedd8-AMC/pro-Nedd8 cleavage fluorescence, 30 min; in the data active = inhibition mostly above about 39%, no sharp cut-off; inactive = mostly below about 34%
# * hit, by the source's call; i = inactive; ? = inconclusive; / = not tested or not shown. An excerpt weighted towards active compounds, which were near 3.1% of everything screened.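 Rule for the calls, unless noted: active = mean inhibition above about 50% in the one-dose retest (limit read from the data); inactive = the rest.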
SMILES,UBC13 inh,SENP7 inh,SENP8 block-1,Apaf1 inhib,SENP6 inh,SENP8 block-2,Casp3 counter,UBC13 conf,others
CC(C)C(=O)Nc1ccc2nn(-c3ccccc3)nc2c1,48*,51*,1,-2,15,-459,49*,32,SENP8 conf-1=42;SENP6 conf=40;SENP7 confirm=71*;Casp3 select=32;SENP luc ctr=7
CCc1nc2ccc(C(=O)NCc3cccs3)cn2c1N(CC)Cc1cccc(Br)c1,/,/,/,/,/,4,/,/,
O=C(Nc1ccc(N2CCCCC2)cc1)c1ccc([N+](=O)[O-])o1,-19,93*,74*,10,87*,38*,/,/,SENP8 conf-1=10;SENP6 conf=90*;SENP7 confirm=100*;Casp3 select=85*;SENP luc ctr=20;SENP8 conf-2=17
Cc1cc(NS(=O)(=O)c2ccc(NC(=O)c3cnc4scc(C)n4c3=O)cc2)nc(C)n1,-6,8,10,4,11,-254,/,/,
COC(=O)[C@@]12C[C@@H](CC(=O)NCC3CCCCC3)C(=O)N(Cc3ccco3)C1=CCC(C)(C)C2,/,/,/,/,/,19,/,/,
CCOc1ccc(N2C(=O)C3C(c4ccccc4)=NN(c4ccccc4)C3C2=O)cc1 (stereo not drawn),56*,4,-3,4,-13,-288,-4,39,
COc1ccc(N=Cc2oc3ccc4ccccc4c3c2O)cc1,-21,-7,-18,10,3,-58,/,/,
CCOc1ccc(Cl)cc1/C=N/NC(N)=O,50*,2,-5,7,-12,0,-2,53*,
CC(=NCc1ccco1)c1c(C)[nH]n(-c2nc3ccccc3s2)c1=O,53*,2,24,-13,65*,14,78*,?,SENP8 conf-1=3;SENP6 conf=2;SENP7 confirm=73*;Casp3 select=50;SENP luc ctr=17
O=C(NCc1ccccc1)c1cc(C2COCCN2C(=O)CCc2ccccc2)on1 (stereo not drawn),/,/,/,/,/,9,/,/,
CCCS(=O)(=O)NC(=O)C1(C)CCN(C(=O)c2ccccc2C(F)(F)F)C1 (stereo not drawn),/,/,/,/,/,5,/,/,
COc1cccc(-c2c(-c3cc(OC)cc(OC)c3)n(C)c3ccc(-c4ccc(OC)nc4)cc23)c1,46*,1,6,4,-4,i,3,?,
O=C(COc1ccc(Cc2ccccc2)cc1)c1ccc(F)cc1,45*,52*,26,16,60*,1,49*,8,SENP8 conf-1=19;SENP6 conf=36;SENP7 confirm=51*;Casp3 select=25;SENP luc ctr=11
O=C(Nc1ccc(-c2cn3ccccc3n2)cc1)c1ccc(Cl)cc1,-3,-4,-4,-16,-3,-24,/,/,
COc1ccc(S(=O)(=O)Nc2ccc(C)cn2)cc1,46*,1,6,-1,9,-362,-2,-3,
Cc1cc(N2CCN(C)CC2)nc2ccc(NC(=S)N3CCN(c4ccc(Cl)cc4)CC3)cc12,76*,8,2,16,55*,-387,5,70*,SENP8 conf-1=12;SENP6 conf=6;SENP7 confirm=9;Casp3 select=5;SENP luc ctr=3
O=c1cc(-c2ccc(Br)cc2)[nH][nH]1,-12,4,-8,33,3,24,/,/,
CN(C(=O)c1cccc(NC(=O)Cc2ccc(NC(=O)C3CCN(C(=O)C4CCCC4)CC3)cc2)c1)C1CCCC1,/,/,/,/,/,7,/,/,
Oc1[nH]c2ccccc2c1N=NC(=S)NCC1CCCO1 (stereo not drawn),98*,5,-2,1,4,26,2,102*,
NC(=O)c1nsc(C(=O)N(c2ccc(F)cc2)C(C(=O)NCC2CCCO2)c2c[nH]c3ccccc23)c1N (stereo not drawn),63*,-34,-15,18,-19,-313,2,64*,
Cc1ccc(CN2C(=O)c3ccccc3C2c2nnnn2C(C)C)cc1 (stereo not drawn),/,/,/,/,/,13,/,/,
CCc1nc2c(OCC(=O)c3ccc(F)cc3)cccn2c1N(C)C(=O)C(C)C,/,/,/,/,/,-8,/,/,
CCC1OC(C(C)C)Cc2[nH][nH]c(=O)c21 (stereo not drawn),/,/,/,/,/,25,/,/,
CC(C)N(C(=O)[C@H]1CC(CC(=O)NCC23CC4CC(CC(C4)C2)C3)C(=O)N2CCc3c([nH]c4ccccc34)[C@]12C)C(C)C (stereo partly drawn),-17,-7,-5,23,-9,8,/,/,
CC(=O)/C(N=Nc1ccc(C(=O)O)cc1[N+](=O)[O-])=C(\C)O,16,59*,51*,-29,-5,24,/,/,SENP8 conf-1=54*;SENP6 conf=51*;SENP7 confirm=84*;Casp3 select=92*;SENP luc ctr=64*
c1coc(-c2nc(-c3ccco3)c(-c3ccco3)nc2-c2ccco2)c1,77*,1,14,63*,-151,-252,21,64*,
COc1ccccc1C(=O)N=c1sc2c(C)ccc(OC)c2n1C,48*,48,44,11,58*,-454,73*,?,SENP8 conf-1=19;SENP6 conf=18;SENP7 confirm=26;Casp3 select=53*;SENP luc ctr=14
CCc1nc2c(OCc3ccc4c(c3)OCO4)cccn2c1N(C=O)Cc1ccccc1,/,/,/,/,/,-6,/,/,
O=C(CCCCCN1C(=O)c2cccc3cccc(c23)C1=O)NCc1cccnc1,76*,7,-8,-6,-11,-270,-3,58*,
